Assay results taken from ChEMBL document CHEMBL1158601, “Discovery of a novel series of CXCR3 antagonists” (Bioorg Med Chem Lett, 2010).
Values after ≈ are worked out from the molar mass of the structure shown. Active and inactive are the calls of the source. The rule behind the calls is not given here.

Legend:
[1] = Aqueous solubility at pH 7.4; type: physicochemical; conditions: buffer
How it was run: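 Aqueous solubility measured at pH 7.4.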

[2] = molecular target: T1, C-X-C chemokine receptor type 5 (Homo sapiens) (UniProt P32302); assay: Antagonist activity at human CXCR5 expressed in mouse L1.2 cells assessed as inhibition of CXCL13-induced chemotaxis up to 10 uM after 4 hrs; type: functional, cell-based
T1 sequence (whole entry): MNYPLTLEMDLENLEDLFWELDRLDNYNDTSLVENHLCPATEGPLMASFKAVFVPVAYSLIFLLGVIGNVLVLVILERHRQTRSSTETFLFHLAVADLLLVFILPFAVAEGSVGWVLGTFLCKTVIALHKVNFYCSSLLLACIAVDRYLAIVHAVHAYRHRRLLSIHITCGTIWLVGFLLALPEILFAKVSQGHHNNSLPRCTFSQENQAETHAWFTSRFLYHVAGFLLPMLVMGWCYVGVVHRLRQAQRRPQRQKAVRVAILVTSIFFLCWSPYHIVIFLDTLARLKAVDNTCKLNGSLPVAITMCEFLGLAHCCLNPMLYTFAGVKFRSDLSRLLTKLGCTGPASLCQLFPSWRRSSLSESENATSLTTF
How it was run: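 Counter-screen chemotaxis: CXCR5-overexpressing L1.2 cells stimulated with CXCL13, test compounds up to 10 µM.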

[3] = Intrinsic clearance in mouse liver microsomes assessed per mg of protein; type: ADME, Microsome
[4] = Bioavailability in mouse at 10 mg/kg, po; type: ADME, organism-based; conditions: in vivo
[5] = Half life in mouse at 10 mg/kg, po; type: ADME, organism-based; set-up: dose 10 mg/kg, route oral; conditions: in vivo
[6] = Volume of distribution at steady state in mouse at 0.2 mg/kg, iv; type: ADME, organism-based; set-up: dose 0.2 mg/kg, route intravenous; conditions: in vivo, read-out: Vdss
[7] = Clearance in mouse at 0.2 mg/kg, iv; type: ADME, organism-based; set-up: dose 0.2 mg/kg, route intravenous; conditions: in vivo
Mus musculus = assay: Clearance in mouse assessed as liver blood flow at 0.2 mg/kg, iv; type: ADME, organism-based; set-up: dose 0.2 mg/kg, route intravenous; conditions: in vivo
[8] = Intrinsic clearance in human liver microsomes assessed per mg of protein; type: ADME, Microsome
How it was run: (§1)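 Intrinsic clearance from stability in human and rat liver microsomes, expressed as µL/min/mg protein.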

[9] = Intrinsic clearance in rat liver microsomes assessed per mg of protein; type: ADME, Microsome; how it was run: as §1
[10] = Apparent permeability across human Caco-2 cells; type: ADME, cell-based
[11] = molecular target: T2, C-X-C chemokine receptor type 3 (Homo sapiens) (UniProt P49682); assay: Antagonist activity at CXCR3 assessed as inhibition of ITAC-induced GTPgammaS binding; type: functional
T2 sequence (whole entry): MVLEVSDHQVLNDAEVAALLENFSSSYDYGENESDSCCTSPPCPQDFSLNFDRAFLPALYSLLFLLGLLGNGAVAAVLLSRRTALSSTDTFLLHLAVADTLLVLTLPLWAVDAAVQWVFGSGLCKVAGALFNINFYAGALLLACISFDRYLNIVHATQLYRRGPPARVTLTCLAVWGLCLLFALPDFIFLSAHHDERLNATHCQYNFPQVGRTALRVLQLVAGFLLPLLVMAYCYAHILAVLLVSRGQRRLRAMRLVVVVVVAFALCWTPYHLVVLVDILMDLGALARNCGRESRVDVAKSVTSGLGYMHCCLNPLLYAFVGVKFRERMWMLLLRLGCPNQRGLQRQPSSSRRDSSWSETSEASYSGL

[12] = Lipophilicity, log P of the compound; type: physicochemical; conditions: octanol/water
[13] = molecular target: T3, C-X-C chemokine receptor type 3 (Homo sapiens, UniProt P49682); assay: Displacement of labeled ITAC from CXCR3
T3 sequence (P49682 whole entry): T2 sequence (whole entry)

[14] = molecular target: T2, C-X-C chemokine receptor type 3 (Homo sapiens); assay: Antagonist activity at human CXCR3 expressed in mouse L1.2 cells assessed as inhibition of ITAC-induced chemotaxis after 4 hrs; type: functional, cell-based
[15] = Nephelometric kinetic solubility in PBS; type: physicochemical
[16] = molecular target: T2, C-X-C chemokine receptor type 3 (Homo sapiens); assay: Antagonist activity at CXCR3 assessed as inhibition of IP10-induced GTPgammaS binding; type: functional
[17] = molecular target: T3, C-X-C chemokine receptor type 3; assay: Displacement of labeled IP10 from CXCR3
[18] = Chemical stability at pH 1; type: physicochemical; conditions: buffer

COc1ccc(CN(Cc2ccc(-c3nnn[nH]3)cc2)S(=O)(=O)c2ccc(Cl)cc2)cc1
solubility [1]: > 100 µM | Activity [2]: inactive

N#Cc1ccc(S(=O)(=O)N(Cc2ccc(-c3nnn[nH]3)c(F)c2)Cc2ccccc2F)cc1
microsomal CLint [3]: 17 µL/min/mg | bioavailability [4]: 83% | solubility [1]: > 100 µM | Activity [2]: inactive | half-life [5]: 1 h | Vd [6]: 1 L/kg | clearance [7]: 28.3 mL/min/kg | Fraction of Liver Blood Flow (Mus musculus): 30%

O=C(NC[C@@H]1CCCO1)c1ccc(CN(Cc2ccccc2)S(=O)(=O)c2ccc(Cl)cc2)cc1
solubility [1]: < 10 µM | Activity [2]: inactive | microsomal CLint [8]: 490 µL/min/mg | microsomal CLint [9]: 1700 µL/min/mg

O=S(=O)(c1ccc(Cl)cc1)N(Cc1ccc(-c2nnn[nH]2)cc1)Cc1ccccc1F
solubility [1]: > 100 µM | Activity [2]: inactive

O=S(=O)(c1ccc(Cl)cc1)N(Cc1ccc(-c2nnn[nH]2)c(F)c1)Cc1ccccc1F
solubility [1]: > 100 µM | Activity [2]: inactive | microsomal CLint [8]: < 10 µL/min/mg | microsomal CLint [9]: 71 µL/min/mg

O=S(=O)(c1ccc(Cl)cc1)N(Cc1ccc(-c2nnc(O)o2)cc1)Cc1ccccn1
Activity [2]: inactive

N#Cc1ccc(S(=O)(=O)N(Cc2ccc(-c3nnn[nH]3)cc2)Cc2ccccc2F)cc1
solubility [1]: > 100 µM | Activity [2]: inactive | microsomal CLint [9]: 67 µL/min/mg

CCOc1ccc(S(=O)(=O)N(Cc2ccccc2)Cc2ccc(C(=O)NCC3CC3)cc2)cc1
solubility [1]: < 10 µM | Activity [2]: inactive

N#Cc1ccc(S(=O)(=O)N(Cc2ccc(C(=O)NCC3CC3)cc2)Cc2ccccn2)cc1
solubility [1]: < 10 µM | Activity [2]: inactive

O=C(NCCc1cccc([N+](=O)[O-])c1)c1ccc(CN(Cc2ccccc2)S(=O)(=O)c2ccc(Cl)cc2)cc1
solubility [1]: < 10 µM | Activity [2]: inactive

COc1cccc(CN(Cc2ccc(-c3nnn[nH]3)cc2)S(=O)(=O)c2ccc(Cl)cc2)c1
solubility [1]: > 100 µM | Activity [2]: inactive

O=C(NCc1cccc(Cl)c1)c1ccc(CN(Cc2ccccc2)S(=O)(=O)c2ccc(Cl)cc2)cc1
solubility [1]: < 10 µM | Activity [2]: inactive

O=S(=O)(c1ccc(Cl)cc1)N(Cc1ccc(F)cc1)Cc1ccc(-c2nnn[nH]2)cc1
solubility [1]: > 100 µM | Activity [2]: inactive

O=C(NCc1cccs1)c1ccc(CN(Cc2ccccc2)S(=O)(=O)c2ccc(Cl)cc2)cc1
solubility [1]: < 10 µM | Activity [2]: inactive

O=C(NCC1CC1)c1ccc(CN(Cc2ccccc2F)S(=O)(=O)c2ccc(Cl)cc2)cc1
solubility [1]: < 10 µM | Activity [2]: inactive

O=C(O)c1ccc(CN(Cc2ccccc2)S(=O)(=O)c2ccc(Cl)cc2)cc1
Activity [2]: inactive | microsomal CLint [8]: < 10 µL/min/mg | microsomal CLint [9]: 20 µL/min/mg

O=C(NCc1cccc(Cl)c1)c1ccc(CN(Cc2ccccn2)S(=O)(=O)c2ccc(Cl)cc2)cc1
solubility [1]: < 10 µM | Activity [2]: inactive | microsomal CLint [8]: 583 µL/min/mg | microsomal CLint [9]: 1190 µL/min/mg

O=S(=O)(c1ccc(Cl)cc1)N(Cc1ccc(-c2nnn[nH]2)c(F)c1)Cc1ccccn1
solubility [1]: > 100 µM | Activity [2]: inactive

CCOc1ccc(S(=O)(=O)N(Cc2ccc(-c3nnn[nH]3)cc2)Cc2ccccn2)cc1
solubility [1]: > 100 µM | Activity [2]: inactive

COc1ccc(S(=O)(=O)N(Cc2ccccc2)Cc2ccc(C(=O)NCc3ccccc3)cc2)cc1
solubility [1]: < 10 µM | Activity [2]: inactive

O=C(O)c1ccc(CN(Cc2ccccn2)S(=O)(=O)c2ccc(Cl)cc2)cc1F
Activity [2]: inactive

N#Cc1ccc(S(=O)(=O)N(Cc2ccc(C(=O)O)c(F)c2)Cc2ccccn2)cc1
Activity [2]: inactive

O=C(NCC1CC1)c1ccc(CN(Cc2cccc(Cl)c2)S(=O)(=O)c2ccc(Cl)cc2)cc1
solubility [1]: < 10 µM | Activity [2]: inactive

O=C(NCC1CC1)c1ccc(CN(Cc2ccccc2)S(=O)(=O)c2ccc(Cl)cc2)cc1
solubility [1]: < 10 µM | Activity [2]: inactive

O=C(NCC1CC1)c1ccc(CN(Cc2ccccc2)S(=O)(=O)c2ccc(OC(F)(F)F)cc2)cc1
solubility [1]: < 10 µM | Activity [2]: inactive

COc1ccc(S(=O)(=O)N(Cc2ccc(C(=O)NCC3CC3)cc2)Cc2cccnc2)cc1
solubility [1]: < 10 µM | Activity [2]: inactive

CC(C)(C)c1nc(CCN(Cc2ccc(-c3nnn[nH]3)cc2)S(=O)(=O)c2ccc(Cl)cc2)no1
solubility [1]: > 100 µM | Activity [2]: inactive

COc1ccc(S(=O)(=O)N(Cc2ccccc2)Cc2ccc(C(=O)NCC3CC3)cc2)cc1
solubility [1]: < 10 µM | Activity [2]: inactive

O=C(O)c1ccc(CN(Cc2ccccc2F)S(=O)(=O)c2ccc(Cl)cc2)cc1F
Activity [2]: inactive | microsomal CLint [9]: < 10 µL/min/mg

O=C(NC1(c2ccccc2)CC1)c1ccc(CN(Cc2ccccn2)S(=O)(=O)c2ccc(Cl)cc2)cc1
solubility [1]: < 10 µM | Activity [2]: inactive | microsomal CLint [8]: 257 µL/min/mg | microsomal CLint [9]: 1260 µL/min/mg

O=S(=O)(c1ccc(Cl)cc1)N(Cc1ccc(-c2nnn[nH]2)cc1)Cc1ccccn1
solubility [1]: > 100 µM | Activity [2]: inactive | microsomal CLint [8]: < 10 µL/min/mg | microsomal CLint [9]: 25 µL/min/mg

N#Cc1ccc(S(=O)(=O)N(Cc2ccc(-c3nnn[nH]3)cc2)Cc2ccccn2)cc1
solubility [1]: > 100 µM | Activity [2]: inactive

O=S(=O)(c1ccc(Cl)cc1)N(Cc1ccc(Cl)cc1)Cc1ccc(-c2nnn[nH]2)cc1
solubility [1]: > 100 µM | Activity [2]: inactive

O=S(=O)(c1ccc(Cl)cc1)N(CCc1cc2ccccc2cn1)Cc1ccc(-c2nnn[nH]2)cc1
solubility [1]: > 100 µM | Activity [2]: inactive

O=C(NC1(c2ccccc2)CC1)c1ccc(CN(Cc2ccccc2)S(=O)(=O)c2ccc(Cl)cc2)cc1
solubility [1]: < 10 µM | Activity [2]: inactive | microsomal CLint [8]: 211 µL/min/mg | microsomal CLint [9]: 507 µL/min/mg

O=C(NCC1CC1)c1ccc(CN(Cc2ccccn2)S(=O)(=O)c2ccc(Cl)cc2)cc1
solubility [1]: < 10 µM | Activity [2]: inactive | microsomal CLint [8]: 265 µL/min/mg | microsomal CLint [9]: 538 µL/min/mg

COc1ccc(S(=O)(=O)N(Cc2ccccc2)Cc2ccc(C(=O)O)cc2)cc1
Activity [2]: inactive

N#Cc1ccc(S(=O)(=O)N(Cc2ccc(C(=O)NC3(c4ccccc4)CC3)cc2)Cc2ccccn2)cc1
solubility [1]: < 10 µM | Activity [2]: inactive | microsomal CLint [8]: 435 µL/min/mg | microsomal CLint [9]: 474 µL/min/mg

O=S(=O)(c1ccc(Cl)cc1)N(Cc1ccc(-c2nnn[nH]2)cc1)Cc1cccc(Cl)c1
solubility [1]: > 100 µM | Activity [2]: inactive

CC(=O)Nc1cccc(/C(C)=N\NC(=O)c2ccc(CN(Cc3ccccc3)S(=O)(=O)c3ccc(Cl)cc3)cc2)c1
Papp [10]: 0.1 ×10⁻⁶ cm/s | Activity [11]: 128 nM | microsomal CLint [8]: 92 µL/min/mg | logP [12]: 4.8 | Ki [13]: 211 nM | Activity [14]: 1810 nM | solubility kinetic [15]: 11.9 µM (≈ 7.01 µg/mL) | Activity [16]: 99 nM | Ki [17]: 348 nM | microsomal CLint [9]: 219 µL/min/mg | Stability [18]: Unstable
